# Results collected from several papers.
# Lines come from different studies, so protocols differ.
# Target: Serine/threonine-protein kinase PAK 5 (PAK5, Homo sapiens, UniProt Q9P286)
SMILES,assay,setting,endpoint,value
CN(C)C(=O)Cn1cc(-c2nc(C3(c4ccc(-c5cnc(N)nc5)cc4)CC3)no2)cn1,"cell-free assay, competition with immobilised ligand",1 µM,remaining binding,88%
CN1CC(Oc2cnc(C#N)cc2-c2ccn3nc(NC(=O)C4CC4)cc3c2)C1,"enzyme activity, inhibitor",1 µM,inhibition,3%
Cc1nccc(COC(=O)N2C[C@@H]3[C@@H](CNC(=O)c4ccc5[nH]nnc5c4)[C@@H]3C2)n1,"cell-free assay, competition with immobilised ligand",1 µM,remaining binding,92%
O=C1NC(=O)c2cc(Nc3ccc(F)cc3)c(Nc3ccc(F)cc3)cc21,cell-free assay,0.5 µM,remaining signal,96.4%
COc1cc(/C=C/C(=O)CC(=O)/C=C/c2ccc(O)c(OC)c2)ccc1O,"enzyme activity, inhibitor",1 µM,activity vs control,108%
Nc1ncnc2occ(-c3ccc(NC(=O)Nc4cc(C(F)(F)F)ccc4F)cc3)c12,"cell-free assay, inhibitor",20 µM,remaining signal,60%
O=C(O)[C@H]1[C@H](Cn2nnc3ccccc3c2=O)CC[C@@H]1C(=O)c1ccc(OCCC2CCOCC2)cc1,"cell-free assay, competition with immobilised ligand",1 µM,remaining binding,98%
CNC(=O)c1cc(Oc2ccc(NC(=O)Nc3ccc(Cl)c(C(F)(F)F)c3)cc2)ccn1,"enzyme activity, inhibitor",0.3 µM,inhibition,-18%
CCCS(=O)(=O)Nc1ccc(F)c(C(=O)c2c[nH]c3ncc(-c4ccc(Cl)cc4)cc23)c1F,"enzyme activity, inhibitor",1 µM,inhibition,< 10%
O=C1NC(c2ccccn2)Sc2ccccc21 (centres unmarked),"cell-free assay, competition with immobilised ligand",1 µM,remaining binding,94%
FC(F)(F)Oc1cccc(-c2cnc3ccc(-c4ccncc4)nn23)c1,"enzyme activity, inhibitor, radiometric",5 µM,activity vs control,62%
COc1cc(Cl)c(C(=O)N[C@@H](CN[C@H]2CC[C@@H](N)CC2)Cc2ccc(C#N)cc2)cc1-c1ccc(CN[C@H](C)c2ccc(C)cc2)o1,"enzyme activity, inhibitor",1 µM,remaining activity,103%
CCN(CC)CCNC(=O)c1c(C)[nH]c(/C=C2\C(=O)Nc3ccc(F)cc32)c1C,"enzyme activity, inhibitor",0.3 µM,inhibition,-4%
Cc1ccc(NC(=O)c2ccc(C)c(C(F)(F)F)c2)cc1C#Cc1nn(C2CCC(O)CC2)c2ncnc(N)c12 (centres unmarked),cell-free assay,10 µM,remaining signal,89%
COc1cc2ncnc(Nc3ccc(Oc4ccccc4)c(C)c3C)c2cc1OC,"enzyme activity, inhibitor",1 µM,inhibition,3%
O=C(Nc1cnn(-c2csc(C(=O)NC3COC3)c2)c1)Nc1c(F)cccc1Cl,"enzyme activity, inhibitor",5 µM,remaining activity,92.9%
Nc1nc(Nc2ccc(S(N)(=O)=O)cc2)nn1C(=O)c1c(F)cccc1F,cell-free assay,0.5 µM,remaining signal,85.4%
FC(F)c1nc2ccccc2n1-c1nc(N2CCOCC2)nc(N2CCOCC2)n1,"enzyme activity, inhibitor",10 µM,remaining activity,84%
CCC(=N\O)/C(C)=C/c1ccc(F)cc1,"cell-free assay, competition with immobilised ligand",1 µM,remaining binding,100%
CS(=O)(=O)CCNCc1ccc(-c2ccc3ncnc(Nc4ccc(OCc5cccc(F)c5)c(Cl)c4)c3c2)o1,cell-free assay,0.5 µM,remaining signal,98.5%
CCN(CC)c1ccc(C2=NNC(=O)CC2C)cc1[N+](=O)[O-] (centres unmarked),"enzyme activity, inhibitor",10 µM,remaining activity,5%
CC(C)(C)c1nc(-c2cccc(NS(=O)(=O)c3c(F)cccc3F)c2F)c(-c2ccnc(N)n2)s1,"enzyme activity, inhibitor, radiometric",1 µM,remaining activity,78%
Cc1c[nH]c2nccc(Oc3c(F)cc(Nc4cc(Cl)nc(N)n4)cc3F)c12,"cell-free assay, competition with immobilised ligand",0.1 µM,remaining binding,92%
Cc1ccc(C(=O)NCc2ccsc2)cc1C#Cc1cn(C(C)C)c2ncnc(N)c12,"enzyme activity, inhibitor",1 µM,activity vs control,105%
CCS(=O)(=O)c1cc2cc(C[C@](O)(CC(C)(C)c3ccc(F)cc3C(N)=O)C(F)(F)F)[nH]c2cn1,"cell-free assay, competition with immobilised ligand",1 µM,remaining binding,100%
CN(C)c1nccc(-c2cnc3ncccn23)n1,binding,1 µM,remaining binding,78%
C[C@@H]1CN(c2cc(-c3nn(C)c4ccc(OC5(C)CC5)cc34)ncn2)C[C@H](C)O1,"cell-free assay, competition with immobilised ligand",1 µM,remaining binding,84%
Cc1sc(C(=O)NC2COC2)cc1-n1cc(NC(=O)Nc2c(F)cccc2Cl)cn1,"enzyme activity, inhibitor",10 µM,remaining activity,103%
Nc1nc(NC2CCCCC2)sc1C(=O)c1ccccc1,"enzyme activity, inhibitor",10 µM,remaining activity,103%
